Compounds with a hit are over-represented: about 3.7% of the library has one in this group of screens.
KCNQ1 pot = potentiators or activators of human KCNQ1 potassium channel. CHO-K1 KCNQ1, thallium flux FluxOR fluorescence; active compounds read high. AID 2648. 310,000 compounds, 0.35% hits. B-score at 10 µM. P51787;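 active = fluorescence ratio B-score, a plate-corrected score, at least three library SD, with initial intensity B-score within 5 SD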
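Material: CHO-K1 cells stably expressing KCNQ1. Medium: assay buffer for compound exposure, DMSO matched across wells. Reagent: K+/Tl+ depolarizing stimulus. Compound dosing: single-concentration screen. Times: 37 °C overnight plating, 90-min dark dye load, 20-min compound pretreatment. Technique: FluxOR Tl+ flux fluorescence.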
KCNQ1 block = blocks the human KCNQ1 potassium channel; CHO-K1 KCNQ1, FluxOR thallium flux fluorescence; active compounds read high; B-score at 10 µM; 310,000 compounds, 1.3% hits; AID 2642; P51787;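 active = compounds whose thallium flux B-score, printed positive for inhibition, exceeds three library SD while starting fluorescence stays within three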;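 note: channel opened by potassium depolarization with thallium stimulus after 20 min compound exposure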
hERG rescue = hERG (human) protection from proarrhythmic block; CHO-hERG, FluxOR thallium flux, dofetilide IC70 present; activation (rescue from dofetilide block), less the hit threshold, % at 10 µM; 310,000 compounds, 0.51% hits; AID 1511;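 active = activation above the mean of controls blocked by dofetilide plus 5 SD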;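 note: thallium influx through hERG after potassium depolarization seen as dye fluorescence rise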
Kir21 block = inhibitors of mouse Kir2.1 inward-rectifier potassium channel | B-score at 10 µM | 310,000 compounds, 0.85% hits | HEK293-Kir2.1, FluxOR thallium flux fluorescence; active compounds read low | P35561;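 active = fluorescence ratio B-score at or below minus 3 SD of library scores, with starting-brightness B-score within 2 SD, cut at about -4.2 in these data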;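 note: channel flux triggered by added potassium and thallium sulfate stimulus; B-score of peak minus minimum fluorescence over baseline after thallium stimulus; more negative B-score means stronger Kir2.1 block with less thallium influx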
KCNK9 inh = inhibitors of human KCNK9 two-pore domain potassium channel; HEK293 KCNK9, FluxOR thallium flux fluorescence; active compounds read low; B-score at 10 µM; AID 488922; Q9NPC2; 310,000 compounds, 1.2% hits;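 active = ratio B-score over 3 SD below the library mean, with starting fluorescence within 5 SD of its mean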;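 note: negative B-score means less thallium flux so channel inhibition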
Target sequence (Q9NPC2 whole entry, looked up, the tested form may be a part): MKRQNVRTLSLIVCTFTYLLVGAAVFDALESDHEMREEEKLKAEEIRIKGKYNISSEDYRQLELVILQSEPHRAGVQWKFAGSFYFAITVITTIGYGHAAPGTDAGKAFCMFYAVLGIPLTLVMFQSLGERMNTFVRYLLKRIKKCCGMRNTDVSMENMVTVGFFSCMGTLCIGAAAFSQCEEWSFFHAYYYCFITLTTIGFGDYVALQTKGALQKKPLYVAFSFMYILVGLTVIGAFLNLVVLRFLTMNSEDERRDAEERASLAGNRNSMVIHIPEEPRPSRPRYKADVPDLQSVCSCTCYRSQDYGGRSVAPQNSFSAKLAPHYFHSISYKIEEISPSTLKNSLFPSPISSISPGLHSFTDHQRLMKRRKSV
KCNK3 block = human KCNK3 channel inhibition, primary screen. 340,000 compounds, 0.84% hits. O14649. CHO-KCNK3 thallium flux, FluxOR fluorescence; active compounds read low. B-score at 10 µM;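 active = B-score under library mean minus 4 SD, starting fluorescence ratio at most library mean plus 5 SD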;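 note: more negative B-score means stronger inhibition of thallium flux through KCNK3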
KCNK9 inh conf = human KCNK9 inhibitor confirmation. shares compounds with KCNK9 inh. HEK293 KCNK9 cells, FluxOR thallium flux fluorescence. inhibition, % at 10 µM. 4,900 compounds, 43% hits. AID 492992;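 active = thallium signal inhibited by more than 5 SD of the compound-free buffer control wells, on both duplicate plates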;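 note: 0% = assay buffer control wells without compound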
Kir2-1 spec = tests whether KCNK9 modulators also affect mouse Kir2.1. AID 492993. 4,900 compounds, 4% hits. inhibition, % at 10 µM. Kir2.1 cells, FluxOR thallium flux fluorescence. shares compounds with KCNK9 inh;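 active = thallium signal drop more than 5 SD beyond the mean of the no-compound control wells, seen in both duplicate plates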;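 note: signal is fluorescence rise after thallium addition divided by baseline fluorescence; plate controls were assay buffer only for no effect and full block by chlorpromazine control for full effect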
HEK293 Tl ctr = second counter-screen for KCNK9 modulators: effect in non-induced cells; shares compounds with KCNK9 inh; non-induced KCNK9-HEK293, FluxOR thallium flux; AID 492997; 4,900 compounds, 40% hits; inhibition, % at 10 µM;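 active = thallium signal drop beyond 5 SD of the untreated control mean, on both duplicate plates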;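 note: plate controls were buffer only IC0 wells for no effect and SID17386958 at its maximal inhibitory level for full effect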
* = called active by the depositor; i = inactive; nt = no result given.

SMILES	KCNQ1 pot	KCNQ1 block	hERG rescue	Kir21 block	KCNK9 inh	KCNK3 block	KCNK9 inh conf	Kir2-1 spec	HEK293 Tl ctr
C=CCN1c2ccccc2[C@]23C[C@@H](C(=O)OC)N(C(=O)NCCC)C2=NC(C(=O)OC)=C(C(=O)OC)[C@H]13	i	i	-3.1	0.85	-9.28*	i	32.5%*	i	29.5%*
O=C(CSc1ccc2c(c1)OCCO2)Nc1ncccc1O	i	i	-4.9	-2.56	i	i	nt	nt	nt
O=c1cc(N2CCCCC2)c(-c2ccccc2)nn1Cc1ccc(Cl)cc1Cl	i	9*	-7.0	2.48	-20.8*	i	80.0%*	i	45.5%*
CCOC(=O)C1CCCN(C2=NC(=O)/C(=C/c3ccc(N(C)C)cc3)S2)C1 (centres undefined)	i	8*	-28.8	-5.82	-8.42*	i	55.5%*	i	86.0%*
COc1ccc2c(c1)-c1nc(NC(=O)c3ccco3)sc1CC2	i	i	-8.2	0.71	-11.1*	i	47.5%*	i	i
Cn1c(-c2ccc(F)cc2)cnc1NCc1ccc(C#N)cc1	i	i	-12.9	-0.71	i	i	nt	nt	nt
CCCCN(C(=O)CCNC(=O)NC12CC3CC(CC(C3)C1)C2)c1c(N)n(CCC)c(=O)[nH]c1=O	i	i	-0.6	-1.71	i	i	nt	nt	nt
CCOC(=O)c1c(NC(=O)CSc2nnc(-c3ccc(Cl)cc3)o2)sc2c1CCC2	i	i	-11.4	-1.07	i	i	i	i	i
CCC(=O)Nc1cc(Cl)ccc1C(=O)O	i	i	-8.3	-0.09	i	i	nt	nt	nt
Cc1cc(C)cc(Oc2nc(C(F)(F)F)nc3ccccc23)c1	i	i	-3.5	0.52	i	i	i	i	24.0%*
C=CCC1C=C(Cc2ccccc2)CC(CC=C)N1 (centres undefined)	i	i	-5.2	-4.08	i	i	nt	nt	nt
O=c1c2ccccc2c(C=NCc2ccccn2)c(O)n1-c1ccccc1	i	i	-3.2	0.75	i	i	nt	nt	nt
C=C(C)Cn1c(C)cc(C)c(S(=O)(=O)c2cccc(C)c2)c1=O	i	i	-14.5	-1.02	-8.39*	i	53.5%*	44.5%*	44.0%*
CCC(=O)N1CCN(c2ccc(NC(=S)NC(=O)c3cc4ccccc4o3)cc2)CC1	i	i	0.5	-0.3	i	i	nt	nt	nt
Cc1c(C(=O)NCCSCc2c(F)cccc2Cl)cnn1-c1ccc(Cl)cc1	i	i	-9.6	-1.05	i	i	i	i	i
O=C(COc1cccc2cccnc12)N/N=C/c1ccc(O)cc1	i	i	-8.2	1.86	i	i	nt	nt	nt
Cc1nn(Cc2ccc(C(=O)NC(C)(C)C)o2)c(C)c1Br	i	i	-16.9	-0.67	i	i	nt	nt	nt
COc1cc(C2Oc3ccccc3C=C2[N+](=O)[O-])cc(OC)c1OC (centres undefined)	nt	nt	nt	nt	nt	i	nt	nt	nt
CCOc1ccccc1C(=O)Nc1cc(Cl)ccc1O	i	i	-11.9	1.97	-11.8*	i	52.5%*	i	36.0%*
O=S(=O)(c1cccs1)N1CCN(CCc2ccccc2)CC1	i	i	-3.2	0.42	i	i	nt	nt	nt
Cc1ccc(N=C(NOCc2ccc(Cl)cc2Cl)c2nonc2N)c(C)c1	i	i	-2.7	0.26	-16.1*	i	77.0%*	i	45.5%*
